The test system of one data set is HL-60. The experiment in a line: Effective concentration against cell growth of HL60 cell line by 50%. Format: functional. The following applies: Homo sapiens, HL-60, read-out: ED50. Put shortly: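 HL60 cells grown in RPMI-1640 with 10% fetal calf serum. Exponentially growing cells were exposed to drug for 1 h at 37 °C. Survival was read either by MTT, after washing and 96 h culture in drug-free medium, or by cell counting after 72 h culture. Value is the drug concentration inhibiting cell growth by 50%.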

The test system of a further data set is L1210. The experiment in a line: Effective concentration against cell growth of L1210 cell line by 50%. As to conditions: Mus musculus, L1210, read-out: ED50. Format: functional. Put shortly: (§1)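 HeLa and L1210 cells grown in Dulbecco's modified Eagle's medium with 5% fetal calf serum, antibiotics and L-glutamine. Exponentially growing cells were exposed to drug for 1 h at 37 °C. Growth was scored by MTT, after washing and 96 h drug-free culture, or by cell counting after 72 h. Value is the concentration giving 50% growth inhibition.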

The subject of a further data set is HeLa. The experiment in a line: Effective concentration against cell growth of HeLa cell line by 50%. It is filed as functional. The following applies: Homo sapiens, read-out: ED50. In a few lines:
as §1

Data set [1] can be described thus: Exclusion parameter (base pairs). Format: ADME. In a few lines:
(§2)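 DNA titrations were run at constant anthraquinone concentration while the DNA/drug ratio was varied, at 25 °C in 10 mM Tris pH 7.0 with 1 mM EDTA and NaCl added to set ionic strength. Binding was followed by fluorescence quenching, or by absorbance at 500–750 nm for non-fluorescent drugs. McGhee–von Hippel analysis gave the intrinsic constant K and the exclusion parameter n.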

The next data set has as its system Nucleic Acid. Put plainly: Intrinsic Binding constant of compound to DNA at pH 7 and 25 Centigrade. It is filed as functional. The following applies: Bos taurus. Put shortly: as §2
Data set [2] is described as follows: Exclusion parameter (base pairs. It is filed as ADME. In a few lines: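 Fluorometric titration at 25 °C in 10 mM Tris pH 7.0, 1 mM EDTA, NaCl set to the chosen ionic strength. DNA/drug ratio varied at constant drug concentration by mixing drug-alone and drug-plus-DNA solutions. Nonfluorescent drugs followed spectrophotometrically at 500–750 nm. Data fitted by McGhee–von Hippel to give K and the exclusion parameter n.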

Where only a bound is given, the exact number is not on record here.

In the case of `NCC(=O)Nc1ccc(NC(=O)CN)c2c1C(=O)c1ccccc1C2=O`, the EC50 in the data set with HL-60 was determined as 1.9 µM; with L1210 it was 0.9 µM; with HeLa, 1.6 µM. In data set [1], this compound came in with an Exclusion parameter of 2.3. The K x10e-5 with Nucleic Acid worked out at 2.2 M⁻¹.

Consider `NCC(=O)NCC(=O)Nc1ccc(NC(=O)CNC(=O)CN)c2c1C(=O)c1ccccc1C2=O`, for which the EC50 in the data set on HL-60 is 2.3 µM; in the data set on L1210, 0.8 µM; with HeLa it was 2.4 µM. The compound further gave an Exclusion parameter in data set [1] of 2.5. Also, the K x10e-5 with Nucleic Acid came out at 2.4 M⁻¹.

For the compound `NCCCC[C@H](N)C(=O)NCC(=O)Nc1ccc(NC(=O)CNC(=O)[C@@H](N)CCCCN)c2c1C(=O)c1ccccc1C2=O`, the EC50 in the data set on HL-60 and in the data set with HeLa was over 100 µM throughout. For the same compound, the Exclusion parameter in data set [1] amounted to 2.3. Moreover, the K x10e-5 in the data set on Nucleic Acid worked out at 17.5 M⁻¹.

Take `NCC(=O)Nc1ccc(N)c2c1C(=O)c1ccccc1C2=O`: the values for the EC50 in the data set on HL-60, with L1210 and with HeLa were 2 µM, 0.31 µM and 2.7 µM, respectively. Moreover, the Exclusion parameter in data set [1] came out at 2.1. This compound also gave a K x10e-5 in the data set on Nucleic Acid of 3.6 M⁻¹.

Consider `O=C1c2ccccc2C(=O)c2c(NCCNCCO)ccc(NCCNCCO)c21` [AMETANTRONE], for which the EC50 came out at 0.88 µM with HL-60, 0.1 µM with L1210 and 3.1 µM in the data set with HeLa. In data set [2], this compound displayed an Exclusion parameter of 2.7. The K x10e-5 with Nucleic Acid was found to be 3.4 M⁻¹.

As for `NC(Cc1c[nH]c2ccccc12)C(=O)NCC(=O)Nc1ccc(NC(=O)CNC(=O)C(N)Cc2c[nH]c3ccccc23)c2c1C(=O)c1ccccc1C2=O` (configuration not stated), the EC50 in the data set with HL-60 amounted to 28 µM.

In data set [1], `NCC(=O)NCC(=O)NCC(=O)Nc1ccc(NC(=O)CNC(=O)CNC(=O)CN)c2c1C(=O)c1ccccc1C2=O` showed an Exclusion parameter of 2.4. Also, the K x10e-5 in the data set on Nucleic Acid was determined as 2.4 M⁻¹.

For `N[C@@H](Cc1c[nH]c2ccccc12)C(=O)NCC(=O)Nc1ccc(NC(=O)CNC(=O)[C@@H](N)Cc2c[nH]c3ccccc23)c2c1C(=O)c1ccccc1C2=O`, the EC50 with HL-60 came out at 30 µM.

Take `NCC(=O)NCC(=O)Nc1ccc(N)c2c1C(=O)c1ccccc1C2=O`: the EC50 with HL-60 worked out at 2 µM; in the data set with L1210, 0.24 µM; in the data set with HeLa, 2.7 µM. This compound also returned an Exclusion parameter in data set [1] of 2.2. Also, the K x10e-5 with Nucleic Acid came out at 1.7 M⁻¹.

For the compound `NCCCCC(N)C(=O)NCC(=O)Nc1ccc(NC(=O)CNC(=O)C(N)CCCCN)c2c1C(=O)c1ccccc1C2=O` (configuration not stated), the EC50 in the data set with HL-60 and in the data set on HeLa was over 100 µM throughout. In addition, the Exclusion parameter in data set [1] was 2.4. Moreover, the K x10e-5 in the data set with Nucleic Acid amounted to 33 M⁻¹.
